Series [1] has as its target Homeodomain-interacting protein kinase 1 (Homo sapiens) (UniProt Q86Z02). The experiment in a line: Inhibition of recombinant human N-terminal GST-tagged HIPK1 expressed in baculovirus expression system at 5 uM by lantha screen kinase binding assay relative to control. Summed up:
(§1)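 Binding-displacement format: the compound competes with an Alexa Fluor-conjugated tracer for binding to the kinase ATP site, rather than a peptide phosphorylation read-out.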

Series [2] deals with Dual specificity tyrosine-phosphorylation-regulated kinase 4 (Homo sapiens) (UniProt Q9NR20). Description: Inhibition of full length recombinant human GST-tagged DYRK4 expressed in baculovirus expression system at 5 uM by lantha screen kinase binding assay relative to control.
The target in series [3] is T1, Myosin light chain kinase 2, skeletal/cardiac muscle (Homo sapiens, UniProt Q9H1R3). The experiment in a line: Inhibition of full length recombinant human N-terminal GST-tagged MLCK expressed in baculovirus expression system at 5 uM by lantha screen kinase binding assay relative to control. In short, it runs like this:
as §1

The target of series [4] is BDNF/NT-3 growth factors receptor (Homo sapiens) (UniProt Q16620). The experiment in a line: Inhibition of recombinant human His-tagged NTRK2 expressed in baculovirus expression system at 5 uM by lantha screen kinase binding assay relative to control. Summed up:
as §1

The target of series [5] is Casein kinase I isoform gamma-2 (Homo sapiens) (UniProt P78368). The experiment in a line: Inhibition of full length recombinant human His-tagged CSNK1G2 expressed in baculovirus expression system at 5 uM by lantha screen kinase binding assay relative to control. Summed up:
as §1

In series [6] the target is cAMP-dependent protein kinase catalytic subunit alpha (Homo sapiens) (UniProt P17612). The experiment in a line: Inhibition of recombinant human His-tagged PRKACA expressed in Escherichia coli at 5 uM by lantha screen kinase binding assay relative to control. In short, it runs like this:
as §1

For series [7], the target named is Casein kinase I isoform delta (Homo sapiens) (UniProt P48730). Description: Inhibition of full length recombinant human GST-tagged CSNK1D expressed in baculovirus expression system at 5 uM by lantha screen kinase binding assay relative to control.
Series [8] has as its target Casein kinase I isoform gamma-3 (Homo sapiens) (UniProt Q9Y6M4). Description: Inhibition of full length recombinant human GST-tagged CSNK1G3 expressed in baculovirus expression system at 5 uM by lantha screen kinase binding assay relative to control.
For series [9], the target named is Glycogen synthase kinase-3 beta (Homo sapiens) (UniProt P49841). Description: Inhibition of full length recombinant human His-tagged GSK3beta expressed in baculovirus expression system at 5 uM by lantha screen kinase binding assay relative to control. Summed up: as §1
Series [10] has as its target Dual specificity protein kinase CLK2 (Homo sapiens) (UniProt P49760). The experiment in a line: Inhibition of recombinant human GST-tagged CLK2 expressed in baculovirus expression system at 5 uM by lantha screen kinase binding assay relative to control. Summed up: as §1
The target in series [11] is Proto-oncogene tyrosine-protein kinase ROS (Homo sapiens) (UniProt P08922). The experiment in a line: Inhibition of recombinant human GST-tagged ROS1 expressed in baculovirus expression system at 5 uM by lantha screen kinase binding assay relative to control. In short, it runs like this:
as §1

The target in series [12] is Cyclin-dependent kinase 5/CDK5 activator 1 (Homo sapiens) (UniProt Q00535+Q15078). The experiment in a line: Inhibition of full length recombinant human GST-tagged, His-tagged CDK5/p25 expressed in baculovirus expression system at 5 uM by lantha screen kinase binding assay.
The target of series [13] is Mitogen-activated protein kinase 8 (Homo sapiens) (UniProt P45983). The experiment in a line: Inhibition of full length recombinant human His-tagged MAPK8 expressed in baculovirus expression system at 5 uM by lantha screen kinase binding assay relative to control. In short, it runs like this: as §1
Series [14] addresses Calcium/calmodulin-dependent protein kinase type II subunit alpha (Homo sapiens) (UniProt Q9UQM7). The experiment in a line: Inhibition of full length recombinant human His-tagged CAMK2A expressed in baculovirus expression system at 5 uM by lantha screen kinase binding assay relative to control.
Series [15] concerns the target T2, Dual specificity protein kinase CLK4 (Homo sapiens, UniProt Q9HAZ1). Particulars: 5 uM.
For series [16], the target named is T3, Serine/threonine-protein kinase pim-1 (Homo sapiens, UniProt P11309). The experiment in a line: Inhibition of PIM1 (unknown origin) at 1 uM relative to control. In short, it runs like this: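 Single-point screen at 1 μM compound. Percent inhibition is the mean of two separate measurements, each run in duplicate.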
Series [17] concerns the target Casein kinase I isoform delta (Homo sapiens) (UniProt P48730). The experiment in a line: Inhibition of full length recombinant human GST-tagged CSNK1D expressed in baculovirus expression system at 1 uM by lantha screen kinase binding assay relative to control.
The target of series [18] is T2, Dual specificity protein kinase CLK4. As to conditions: 1 uM.
In series [19] the target is Dual specificity tyrosine-phosphorylation-regulated kinase 4 (Homo sapiens) (UniProt Q9NR20). Description: Inhibition of full length recombinant human GST-tagged DYRK4 expressed in baculovirus expression system at 1 uM by lantha screen kinase binding assay relative to control.
In series [20] the target is T1, Myosin light chain kinase 2, skeletal/cardiac muscle. Description: Inhibition of full length recombinant human N-terminal GST-tagged skeletal MYLK2 expressed in baculovirus expression system at 1 uM by lantha screen kinase binding assay relative to control. Summed up:
as §1

The target of series [21] is T3, Serine/threonine-protein kinase pim-1. The experiment in a line: Inhibition of PIM1 (unknown origin). Summed up: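 Calculated from means of duplicates differing by less than 7%.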
Series [22] concerns the target Dual specificity tyrosine-phosphorylation-regulated kinase 3 (Homo sapiens) (UniProt O43781). The experiment in a line: Inhibition of full length recombinant human GST-tagged DYRK3 expressed in baculovirus expression system at 1 uM by lantha screen kinase binding assay relative to control.
Series [23] deals with cAMP-dependent protein kinase catalytic subunit alpha (Homo sapiens) (UniProt P17612). The experiment in a line: Inhibition of recombinant human His-tagged PRKACA expressed in Escherichia coli at 1 uM by lantha screen kinase binding assay relative to control. Summed up: as §1
Series [24] deals with Serine/threonine-protein kinase 26 (Homo sapiens) (UniProt Q9P289). The experiment in a line: Inhibition of full length recombinant human GST-tagged MST4 expressed in baculovirus expression system at 1 uM by lantha screen kinase binding assay relative to control.
For series [25], the target named is Casein kinase I isoform gamma-2 (Homo sapiens) (UniProt P78368). The experiment in a line: Inhibition of full length recombinant human His-tagged CSNK1G2 expressed in baculovirus expression system at 1 uM by lantha screen kinase binding assay relative to control.
Series [26] concerns the target Homeodomain-interacting protein kinase 1 (Homo sapiens) (UniProt Q86Z02). The experiment in a line: Inhibition of recombinant human N-terminal GST-tagged HIPK1 expressed in baculovirus expression system at 1 uM by lantha screen kinase binding assay relative to control. Summed up:
as §1

Series [27] has as its target Dual specificity protein kinase CLK3 (Homo sapiens, UniProt P49761). Description: Inhibition of recombinant human GST-tagged CLK3 expressed in baculovirus expression system by lantha screen kinase binding assay. In short, it runs like this: as §1
The target in series [28] is BDNF/NT-3 growth factors receptor (Homo sapiens) (UniProt Q16620). The experiment in a line: Inhibition of recombinant human His-tagged NTRK2 expressed in baculovirus expression system at 1 uM by lantha screen kinase binding assay relative to control. In short, it runs like this:
as §1

The target in series [29] is Proto-oncogene tyrosine-protein kinase ROS (Homo sapiens) (UniProt P08922). The experiment in a line: Inhibition of recombinant human GST-tagged ROS1 expressed in baculovirus expression system at 1 uM by lantha screen kinase binding assay relative to control. Summed up:
as §1

In series [30] the target is Epidermal growth factor receptor (Homo sapiens, UniProt P00533). Description: Inhibition of recombinant human GST-tagged EGFR expressed in baculovirus expression system at 1 uM by lantha screen kinase binding assay relative to control. Summed up: as §1
Series [31] has as its target T1, Myosin light chain kinase 2, skeletal/cardiac muscle. Description: Inhibition of full length recombinant human N-terminal GST-tagged MLCK expressed in baculovirus expression system at 1 uM by lantha screen kinase binding assay relative to control. In short, it runs like this: as §1
Series [32] has as its system Plasma. Description: Metabolic stability in rat plasma assessed as drug degradation at 1 uM after 120 mins by LC-MS/MS analysis. The format is ADME, cell-free. Particulars: 2 h. Summed up: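 Compound (1 µM) in pooled heparinised rat plasma at 37 °C, sampled at 0, 5, 15, 30, 60 and 120 min. Reaction stopped with 5 volumes of cold acetonitrile containing internal standard. Remaining compound was measured by LC-MS/MS; means of two experiments.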

Active and inactive are the calls of the source. No cut-off for these calls is given here.

T1 sequence (Q9H1R3 whole entry): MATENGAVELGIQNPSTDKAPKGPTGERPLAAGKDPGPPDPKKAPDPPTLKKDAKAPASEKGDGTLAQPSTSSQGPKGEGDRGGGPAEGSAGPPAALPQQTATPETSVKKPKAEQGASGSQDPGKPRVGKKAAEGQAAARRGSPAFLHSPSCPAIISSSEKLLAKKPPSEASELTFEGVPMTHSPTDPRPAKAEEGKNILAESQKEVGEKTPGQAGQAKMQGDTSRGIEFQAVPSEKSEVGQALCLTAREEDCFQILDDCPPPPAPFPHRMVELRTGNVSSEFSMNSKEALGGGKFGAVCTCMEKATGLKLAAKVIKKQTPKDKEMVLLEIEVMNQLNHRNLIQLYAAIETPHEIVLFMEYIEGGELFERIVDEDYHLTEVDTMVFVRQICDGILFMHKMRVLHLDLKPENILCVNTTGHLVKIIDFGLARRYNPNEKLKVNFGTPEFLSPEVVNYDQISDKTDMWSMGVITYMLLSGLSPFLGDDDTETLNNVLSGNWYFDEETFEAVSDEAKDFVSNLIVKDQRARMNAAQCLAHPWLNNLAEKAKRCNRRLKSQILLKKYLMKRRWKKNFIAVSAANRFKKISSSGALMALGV
T2 sequence (Q9HAZ1 whole entry, looked up): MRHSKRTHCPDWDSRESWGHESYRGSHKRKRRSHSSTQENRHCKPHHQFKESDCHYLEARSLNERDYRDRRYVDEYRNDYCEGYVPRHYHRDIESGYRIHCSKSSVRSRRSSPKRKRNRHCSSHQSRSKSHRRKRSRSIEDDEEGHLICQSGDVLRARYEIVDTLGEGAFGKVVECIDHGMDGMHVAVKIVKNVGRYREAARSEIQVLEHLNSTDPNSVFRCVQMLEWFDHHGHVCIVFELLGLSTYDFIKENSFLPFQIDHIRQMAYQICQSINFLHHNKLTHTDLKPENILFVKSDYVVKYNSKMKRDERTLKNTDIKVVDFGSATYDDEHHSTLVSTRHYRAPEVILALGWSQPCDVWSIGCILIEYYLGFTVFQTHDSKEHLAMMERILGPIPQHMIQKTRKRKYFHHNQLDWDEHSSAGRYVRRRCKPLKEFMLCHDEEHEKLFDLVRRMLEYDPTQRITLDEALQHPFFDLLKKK
Sequence of Proto-oncogene tyrosine-protein kinase ROS (Homo sapiens) (P08922 whole entry): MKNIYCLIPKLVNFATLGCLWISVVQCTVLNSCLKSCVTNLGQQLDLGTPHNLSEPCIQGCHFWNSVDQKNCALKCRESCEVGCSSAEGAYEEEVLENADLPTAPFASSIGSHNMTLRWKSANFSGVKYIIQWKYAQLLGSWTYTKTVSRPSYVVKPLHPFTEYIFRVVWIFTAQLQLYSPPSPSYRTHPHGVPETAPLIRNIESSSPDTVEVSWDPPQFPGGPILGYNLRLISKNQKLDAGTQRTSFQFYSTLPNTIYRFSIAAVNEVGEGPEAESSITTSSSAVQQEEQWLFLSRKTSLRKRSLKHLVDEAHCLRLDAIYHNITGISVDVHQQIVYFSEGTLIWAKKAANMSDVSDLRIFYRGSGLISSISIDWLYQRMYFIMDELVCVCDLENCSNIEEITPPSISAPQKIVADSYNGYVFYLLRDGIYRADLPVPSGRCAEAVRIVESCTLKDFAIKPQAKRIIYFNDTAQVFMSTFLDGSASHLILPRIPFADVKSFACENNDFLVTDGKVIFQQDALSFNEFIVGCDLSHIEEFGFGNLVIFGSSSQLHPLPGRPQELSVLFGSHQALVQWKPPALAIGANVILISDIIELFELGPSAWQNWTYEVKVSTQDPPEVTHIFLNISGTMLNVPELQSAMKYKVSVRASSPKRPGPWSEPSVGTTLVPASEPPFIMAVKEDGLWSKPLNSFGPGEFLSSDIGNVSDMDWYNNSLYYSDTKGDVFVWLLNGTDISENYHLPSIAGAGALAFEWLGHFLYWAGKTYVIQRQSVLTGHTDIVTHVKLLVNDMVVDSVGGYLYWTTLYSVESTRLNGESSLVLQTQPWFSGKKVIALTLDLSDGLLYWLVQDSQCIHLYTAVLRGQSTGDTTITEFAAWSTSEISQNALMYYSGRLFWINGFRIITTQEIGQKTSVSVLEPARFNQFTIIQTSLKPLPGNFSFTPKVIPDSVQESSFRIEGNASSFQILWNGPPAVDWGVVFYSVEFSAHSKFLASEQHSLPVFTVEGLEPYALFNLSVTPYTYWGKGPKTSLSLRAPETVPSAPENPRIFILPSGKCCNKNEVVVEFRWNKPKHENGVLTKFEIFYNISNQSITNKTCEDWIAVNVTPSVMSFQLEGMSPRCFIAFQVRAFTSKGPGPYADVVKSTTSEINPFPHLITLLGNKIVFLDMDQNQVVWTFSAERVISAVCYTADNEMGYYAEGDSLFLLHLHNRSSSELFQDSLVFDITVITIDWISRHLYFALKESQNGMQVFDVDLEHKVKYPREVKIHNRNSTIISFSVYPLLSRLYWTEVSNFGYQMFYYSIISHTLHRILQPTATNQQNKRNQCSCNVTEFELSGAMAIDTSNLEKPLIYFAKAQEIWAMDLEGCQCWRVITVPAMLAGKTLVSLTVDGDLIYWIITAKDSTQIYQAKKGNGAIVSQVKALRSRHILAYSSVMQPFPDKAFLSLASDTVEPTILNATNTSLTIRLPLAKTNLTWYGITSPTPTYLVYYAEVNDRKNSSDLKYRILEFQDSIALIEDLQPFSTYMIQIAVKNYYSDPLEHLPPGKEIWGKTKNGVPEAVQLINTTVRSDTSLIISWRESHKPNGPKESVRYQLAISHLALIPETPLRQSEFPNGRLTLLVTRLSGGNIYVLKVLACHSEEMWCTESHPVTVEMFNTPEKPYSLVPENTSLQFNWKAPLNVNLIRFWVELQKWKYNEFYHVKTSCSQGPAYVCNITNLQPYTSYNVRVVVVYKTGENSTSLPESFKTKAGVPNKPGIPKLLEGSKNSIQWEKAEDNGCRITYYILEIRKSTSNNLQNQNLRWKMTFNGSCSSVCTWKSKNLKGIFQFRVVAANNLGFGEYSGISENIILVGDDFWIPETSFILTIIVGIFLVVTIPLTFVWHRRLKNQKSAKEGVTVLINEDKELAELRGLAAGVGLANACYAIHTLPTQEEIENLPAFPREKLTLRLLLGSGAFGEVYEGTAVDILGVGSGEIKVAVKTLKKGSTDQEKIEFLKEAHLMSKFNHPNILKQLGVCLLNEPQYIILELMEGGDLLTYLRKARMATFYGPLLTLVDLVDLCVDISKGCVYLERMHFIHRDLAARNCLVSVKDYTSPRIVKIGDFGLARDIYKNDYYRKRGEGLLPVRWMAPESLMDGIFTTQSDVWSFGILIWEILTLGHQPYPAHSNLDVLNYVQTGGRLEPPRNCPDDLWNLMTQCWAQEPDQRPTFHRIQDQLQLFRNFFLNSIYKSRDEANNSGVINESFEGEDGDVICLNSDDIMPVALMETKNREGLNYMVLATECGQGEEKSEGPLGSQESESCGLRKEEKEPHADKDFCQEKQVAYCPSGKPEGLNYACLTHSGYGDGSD
Sequence of BDNF/NT-3 growth factors receptor (Homo sapiens) (Q16620 32-822 limits assumed): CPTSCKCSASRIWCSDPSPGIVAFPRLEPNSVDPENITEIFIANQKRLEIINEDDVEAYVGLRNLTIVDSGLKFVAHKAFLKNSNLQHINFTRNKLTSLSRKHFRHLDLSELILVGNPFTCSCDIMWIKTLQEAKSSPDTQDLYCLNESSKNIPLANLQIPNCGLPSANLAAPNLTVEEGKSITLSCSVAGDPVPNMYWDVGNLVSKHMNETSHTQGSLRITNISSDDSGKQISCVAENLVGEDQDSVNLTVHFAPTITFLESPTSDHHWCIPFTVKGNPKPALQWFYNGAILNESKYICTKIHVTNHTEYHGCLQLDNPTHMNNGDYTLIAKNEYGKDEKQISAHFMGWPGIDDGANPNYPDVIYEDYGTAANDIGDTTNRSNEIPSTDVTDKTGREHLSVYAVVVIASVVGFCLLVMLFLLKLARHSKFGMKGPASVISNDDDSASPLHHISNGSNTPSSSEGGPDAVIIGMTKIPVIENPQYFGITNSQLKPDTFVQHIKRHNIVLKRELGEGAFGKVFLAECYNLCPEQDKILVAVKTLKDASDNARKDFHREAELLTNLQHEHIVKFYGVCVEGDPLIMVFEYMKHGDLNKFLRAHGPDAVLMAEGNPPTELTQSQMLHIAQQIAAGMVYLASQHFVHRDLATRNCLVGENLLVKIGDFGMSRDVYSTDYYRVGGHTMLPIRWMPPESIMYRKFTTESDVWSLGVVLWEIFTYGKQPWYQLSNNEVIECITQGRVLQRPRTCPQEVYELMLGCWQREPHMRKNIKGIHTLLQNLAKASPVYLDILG
Sequence of Casein kinase I isoform gamma-2 (Homo sapiens) (P78368 whole entry, looked up, canonical isoform): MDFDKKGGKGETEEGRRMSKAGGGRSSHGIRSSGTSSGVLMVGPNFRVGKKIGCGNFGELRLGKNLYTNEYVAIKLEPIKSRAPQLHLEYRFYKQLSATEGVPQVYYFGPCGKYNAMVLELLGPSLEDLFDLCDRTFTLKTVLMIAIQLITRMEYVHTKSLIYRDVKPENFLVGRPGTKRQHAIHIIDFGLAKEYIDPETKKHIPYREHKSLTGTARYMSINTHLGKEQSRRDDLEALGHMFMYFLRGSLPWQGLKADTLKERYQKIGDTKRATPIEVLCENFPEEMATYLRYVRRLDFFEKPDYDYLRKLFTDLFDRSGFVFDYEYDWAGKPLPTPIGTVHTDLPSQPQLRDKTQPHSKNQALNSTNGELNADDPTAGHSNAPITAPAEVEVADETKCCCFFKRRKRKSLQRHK
Sequence of Casein kinase I isoform delta (Homo sapiens) (P48730 whole entry, looked up, canonical isoform): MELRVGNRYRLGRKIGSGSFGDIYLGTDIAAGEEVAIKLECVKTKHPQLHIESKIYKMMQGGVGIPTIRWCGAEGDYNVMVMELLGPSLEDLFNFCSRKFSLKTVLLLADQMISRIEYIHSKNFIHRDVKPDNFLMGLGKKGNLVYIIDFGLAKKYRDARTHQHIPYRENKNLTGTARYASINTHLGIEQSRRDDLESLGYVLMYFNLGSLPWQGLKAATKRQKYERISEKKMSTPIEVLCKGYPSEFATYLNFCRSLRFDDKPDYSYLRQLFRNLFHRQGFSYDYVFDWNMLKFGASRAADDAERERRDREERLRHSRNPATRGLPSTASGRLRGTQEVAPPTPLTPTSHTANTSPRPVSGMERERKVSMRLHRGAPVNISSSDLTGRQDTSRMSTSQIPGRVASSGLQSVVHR

As to `O=C1NC(=S)S/C1=C\c1ccc2ncsc2c1`, the inhibition result in series [1], in series [2], in series [4], in series [5], in series [6] and in series [7] was “inactive” in each case. Further, the inhibition result in series [8], in series [11], in series [12] and in [14] was “inactive” throughout. Moreover, the inhibition in series [3] was 12%; in [9], 8%; in series [10], 65%; in series [13], 14%; in series [15], 98%.
For the compound `O=C1NC(=S)S/C1=C\c1ccc2ncccc2c1`, the inhibition in series [16] was found to be 89%; in series [17], 11%; in [18], 97%; in series [19], 39%; in series [20] it was 35%; in series [22] it was 84%. Also, the inhibition worked out at 43% in series [25]; 33% in [26]; 3% in series [28]; 5% in [29]; 89% in series [31]. In addition, the values for the IC50 in series [21] and in series [27] were 103 nM and 86.6 nM, respectively. Also, the inhibition result in series [23], in series [24] and in series [30] was “inactive” in each case.
For the compound `CC1C/C(=C\c2ccc3c(c2)CCO3)C(=O)O1` (configuration not stated), in series [32], the Stability entry was “Stable”.

One may read the inhibition as how much of the control response was suppressed. A word on the IC50: it is the concentration that gives 50% inhibition.

The values are drawn from ChEMBL document CHEMBL3774321, “Systematic diversification of benzylidene heterocycles yields novel inhibitor scaffolds selective for Dyrk1A, Clk1 and CK2” (Eur J Med Chem, 2016).
